Source: PubChem BioAssay
UBC9 SUMO inh: inhibitors of in vitro SUMOylation cascade, primary screen, biochemical, HTRF, uHTS; inhibition, % at 35 µM; 0.36% of 290,000 active; HTRF SUMOylation assay, SAE1/SAE2 + UBC9; in the data active = inhibition above about 50%, passing the limit was not always enough
Apaf1 inhib: inhibitors of human Apaf-1 apoptosome, primary screen, biochemical, DEVD-Rh110 fluorescence, uHTS | reconstituted apoptosome caspase-3 activity | inhibition, % at 20 µM | 0.71% of 330,000 active | AID 489030, 2010; active = inhibition of at least 40% at 20 µM
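Medium: Hepes buffer, pH 7.5 / System: biochemical Apaf-1 apoptosome reconstitution / Measured by: Rh110 fluorescence, excitation 480 nm, emission 540 nm / Times: compound with Apaf-1, dATP, procaspase-3 30 min, then 50 min reaction, room temperature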
GSTO1 counter: inhibitors of recombinant GSTO1, primary screen, counter-screen for RBBP9 inhibitor project, biochemical, fluorescence polarization; 1.1% of 300,000 active; Glutathione S-transferase omega-1 (Homo sapiens), P78417; inhibition, % at 5.96 µM; activity-based probe fluorescence polarization;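 active = inhibition above the campaign mean inhibition plus 3 SD, cut at about 35% in these data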
Redox H2O2 prof: compounds producing H2O2 with reducing agent – biochemical, NIH compound library profiling, artefact control for MLSCN library redox annotation, primary screen; activation, % at 10 µM; DTT-dependent redox cycling H2O2, phenol red/HRP absorbance; 100% = 100 µM peroxide control, 0% = buffer; 0.03% of 200,000 active;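 active = activation of at least 50% relative to the plate's high and low controls in the primary single-dose screen; inactive = activation below 50%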;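 note: compound incubated with DTT at 0.8 mM final as the reducing agent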
HKDC1 inh: HKDC1 hexokinase inhibitors, primary screen, biochemical, fluorescence, uHTS. recombinant HKDC1, G6PDH/diaphorase resazurin coupled fluorescence. inhibition, % at 20 µM. 0.16% of 340,000 active;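 active = inhibition above about 35% when tested at 20 µM, limit read from the data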
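Material – in-house recombinant HK5 (HKDC1) enzyme · Quantity – HKDC1 at 5 µg/mL · Buffer or medium – pH 8.0 Tris buffer with 10 mM MgCl2 · Reagent – glucose with 1 mM ATP · Dosing – single 20 µM dose · Times – reaction time 90 min, room temperature, protected from light · Technique – resorufin fluorescence at 613 nm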
Apaf-1 inh conf: Apaf-1 inhibitors, single-dose retest, confirmation, biochemical, fluorescence, DEVD-Rh110, 20 µM; inhibition, % at 20 µM; 25% of 1,800 active; shares compounds with Apaf1 inhib; AID 504614, 2011; reconstituted apoptosome, caspase-3 DEVD-Rh110 fluorescence;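 active = mean inhibition of at least 40% at 20 µM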
Rh110 quench: Rh110 fluorescence interference by putative Apaf-1 inhibitors, confirmation, artefact control for Apaf-1 inhibitor project, biochemical, 20 µM | shares compounds with Apaf1 inhib | quenched caspase reaction | activation (fluorescence interference), % at 20 µM | 1,800 tested, under 10 active;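 active = signal rise of 40% or more at 20 µM, treated as a fluorescence artifact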
Fluor interf inh: fluorescence interference of Apaf-1 inhibitor hits, dose response, artefact control for Apaf-1 inhibitor project; shares compounds with Apaf1 inhib; fluorescence interference counterscreen, Apaf-1 assay format; IC50, µM; 460 tested, under 10 active; call rule not given here
Hits are given with their value. Hits are enriched below; roughly 1.4% of the tested compounds scored in any of these assays.

How did O=C(CN1C(=O)S/C(=C\c2ccccc2)C1=O)NNC(=O)c1ccccc1O do in these assays?
Apaf1 inhib: inactive; GSTO1 counter: inactive; Redox H2O2 prof: inactive; HKDC1 inh: inactive

How did COc1ccc(NC(=O)CC2Nc3cccc4cccc(c34)NC2=O)cc1 (configuration not stated) do in these assays?
UBC9 SUMO inh: inconclusive; Apaf1 inhib: 94.2; GSTO1 counter: inactive; Redox H2O2 prof: inactive; HKDC1 inh: inactive; Apaf-1 inh conf: inactive; Rh110 quench: inactive

How did COc1cccc(CNC(=O)c2ccc(CS(=O)Cc3ccc(C)cc3)o2)c1 (configuration not stated) do in these assays?
UBC9 SUMO inh: inactive; Apaf1 inhib: inactive; GSTO1 counter: inactive; HKDC1 inh: inactive

Results for Cc1[nH]n(-c2ccc([N+](=O)[O-])cc2)c(=O)c1/C=N/N1CCOCC1 ?
UBC9 SUMO inh: inactive; Apaf1 inhib: 44; GSTO1 counter: inactive; Redox H2O2 prof: inactive; HKDC1 inh: inactive; Apaf-1 inh conf: inactive; Rh110 quench: inactive

What do the screens show for `Cc1cc(C)c[n+](-c2nc3ccccc3nc2[N-]S(=O)(=O)c2ccc(Cl)cc2)c1`?
UBC9 SUMO inh: inactive; Apaf1 inhib: inactive; GSTO1 counter: inactive; Redox H2O2 prof: inactive; HKDC1 inh: inactive

How did COc1ccc(C[C@H]2CN3C(=NC[C@@H]3C(C)C)N2CCNC(=O)c2ccc(C)c(Br)c2)cc1 do in these assays?
UBC9 SUMO inh: inactive; Apaf1 inhib: 47; GSTO1 counter: inactive; Redox H2O2 prof: inactive; HKDC1 inh: inactive; Apaf-1 inh conf: inactive; Rh110 quench: inactive

Results for O=C(OCc1nc2ccccc2s1)c1ccc([N+](=O)[O-])o1 ?
UBC9 SUMO inh: inactive; Apaf1 inhib: 69; GSTO1 counter: inactive; HKDC1 inh: inactive; Apaf-1 inh conf: inactive; Rh110 quench: inactive

How did CCCc1nc(SCC(=O)Nc2nnc(CC)s2)c2c(C)c(C)sc2n1 do in these assays?
UBC9 SUMO inh: inactive; Apaf1 inhib: inactive; GSTO1 counter: inactive; Redox H2O2 prof: inactive; HKDC1 inh: inactive

What do the screens show for `CCn1c2ccccc2c2c3ncc4cccn4c3ccc21`?
UBC9 SUMO inh: inactive; Apaf1 inhib: 61.7; GSTO1 counter: inactive; HKDC1 inh: inactive; Apaf-1 inh conf: inactive; Rh110 quench: inactive

How did Cc1cc(SCC2=NNC(=O)C2)c(Cl)cc1Cl do in these assays?
UBC9 SUMO inh: inactive; Apaf1 inhib: 47; GSTO1 counter: inactive; HKDC1 inh: inactive; Apaf-1 inh conf: inactive; Rh110 quench: inactive

Results for CC(Cc1nnc(SCC(=O)O)n1N)c1ccccc1 (configuration not stated) ?
UBC9 SUMO inh: inactive; Apaf1 inhib: inactive; GSTO1 counter: inactive; HKDC1 inh: inactive

How did CN(c1ccccc1)S(=O)(=O)c1cccc(C(=O)NCc2ccccc2CN2CCCC2)c1 do in these assays?
Apaf1 inhib: 52; HKDC1 inh: inactive; Apaf-1 inh conf: inactive; Rh110 quench: inactive

What do the screens show for `CCN1/C(=C/c2ccc3cc(C)ccc3[n+]2CC)Sc2ccc3sccc3c21`?
Apaf1 inhib: 62; GSTO1 counter: inactive; HKDC1 inh: inactive; Apaf-1 inh conf: 60; Rh110 quench: inactive; Fluor interf inh: inactive

Results for COc1ccc(C(=O)/C=C(\C)Nc2ccc(NC(C)=O)cc2)cc1 ?
UBC9 SUMO inh: inactive; Apaf1 inhib: inactive; GSTO1 counter: inactive; Redox H2O2 prof: inactive; HKDC1 inh: inactive

What do the screens show for `Cc1cc(N2CCN(c3ccc([N+](=O)[O-])c4cccnc34)CC2)c2ccccc2n1`?
UBC9 SUMO inh: inactive; Apaf1 inhib: 60; GSTO1 counter: inactive; Redox H2O2 prof: inactive; HKDC1 inh: inactive; Apaf-1 inh conf: 47; Rh110 quench: inactive; Fluor interf inh: inactive

How did CC(=O)Nc1ccc(S(=O)(=O)NCc2ccc3c(c2)cc(C)n3C)cc1 do in these assays?
UBC9 SUMO inh: inactive; Apaf1 inhib: 51.2; GSTO1 counter: inactive; Redox H2O2 prof: inactive; HKDC1 inh: inactive; Apaf-1 inh conf: inactive; Rh110 quench: inactive

How did CCN(CC)C(=O)[C@H]1CC(CC(=O)NCCCN(C)C)C(=O)N2CCc3c([nH]c4ccccc34)[C@]12C (some centres not stated) do in these assays?
Apaf1 inhib: 44; HKDC1 inh: inactive; Apaf-1 inh conf: inactive; Rh110 quench: inactive

What do the screens show for `CN(C)C(CNc1ncccn1)c1ccccc1` (configuration not stated)?
UBC9 SUMO inh: inactive; Apaf1 inhib: inactive; GSTO1 counter: inactive; HKDC1 inh: inactive

What do the screens show for `Cc1cc(C)c(S(=O)(=O)NCc2ccc3c(c2)cc(C)n3C)c(C)c1`?
UBC9 SUMO inh: inactive; Apaf1 inhib: 44.0; GSTO1 counter: inactive; Redox H2O2 prof: inactive; HKDC1 inh: inactive; Apaf-1 inh conf: inactive; Rh110 quench: inactive

Results for Cc1cc2cc(CNC(=S)Nc3ccc(OC(F)(F)F)cc3)ccc2n1C ?
UBC9 SUMO inh: inactive; Apaf1 inhib: 59; GSTO1 counter: inactive; Redox H2O2 prof: inactive; HKDC1 inh: inactive; Apaf-1 inh conf: inactive; Rh110 quench: inactive

Results for CSc1ccc(CN(C)C(=O)c2cc(=O)[nH]c3ccccc23)cc1 ?
UBC9 SUMO inh: inactive; Apaf1 inhib: inactive; GSTO1 counter: inactive; HKDC1 inh: inactive

What do the screens show for `CCOc1cccc(CNCCO)c1OCc1ccc(Cl)cc1Cl`?
UBC9 SUMO inh: inactive; Apaf1 inhib: inactive; GSTO1 counter: inactive; Redox H2O2 prof: inactive; HKDC1 inh: inactive

How did CN(C)CCN(C(=O)c1ccc2c(c1)CCCC2)c1nc2cc3c(cc2s1)OCCO3 do in these assays?
UBC9 SUMO inh: inactive; Apaf1 inhib: 44; GSTO1 counter: inactive; HKDC1 inh: inactive; Apaf-1 inh conf: inactive; Rh110 quench: inactive

How did CN(C)CCN(C(=O)c1ccc2c(c1)OCCO2)c1nc2cc3c(cc2s1)OCO3 do in these assays?
UBC9 SUMO inh: inactive; Apaf1 inhib: inactive; GSTO1 counter: inactive; HKDC1 inh: inactive

What do the screens show for `Cc1cc(C(C)(C)C)cc(S(=O)(=O)NCCc2ccncc2)c1C`?
UBC9 SUMO inh: inactive; Apaf1 inhib: inactive; GSTO1 counter: inactive; HKDC1 inh: inactive

Results for CCN(CC)c1ccc(S(=O)(=O)N2CCCCC2)cc1NC(=O)C1CSC2(C)CCC(=O)N12 (configuration not stated) ?
Apaf1 inhib: 51.0; HKDC1 inh: inactive; Apaf-1 inh conf: inactive; Rh110 quench: inactive

What do the screens show for `Cc1ccc(O)c(CNc2cccc3cccnc23)c1`?
UBC9 SUMO inh: inactive; Apaf1 inhib: 93.4; GSTO1 counter: inactive; Redox H2O2 prof: inactive; HKDC1 inh: inactive; Apaf-1 inh conf: inactive; Rh110 quench: inactive
